Only some compounds are listed: those with a hit (about 2.2% of all), similar ones and a draw of the others.
Redox H2O2 prof: compounds producing H2O2 with reducing agent – biochemical, NIH compound library profiling, artefact control for MLSCN library redox annotation, primary screen; DTT-dependent redox cycling H2O2, phenol red/HRP absorbance; 100% = 100 µM peroxide control, 0% = buffer; activation, % at 10 µM; 200,000 compounds, 0.03% hits;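 active means activation of at least 50% relative to the plate's high and low controls in the primary single-dose screen; inactive means activation below 50%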;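 further: compound incubated with DTT at 0.8 mM final as the reducing agent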
p97 ATPase inh: human p97 ATPase inhibition; 220,000 compounds, 0.42% hits; P55072; inhibition, % at 8 µM; AID 1481; recombinant p97 ATPase, Kinase-Glo ATP luminescence, 3 h; in the data active means inhibition above about 15%
Arbovirus inh: arbovirus infection inhibition | arbovirus infection cell-based antiviral screen | AID 1251 | inhibition, % at 10 µM | 200,000 compounds, 0.37% hits; in the data active means inhibition above about 30%
PKD1 kinase inh: PKD1 (human) kinase inhibition; Q15139; PKD1 kinase fluorescence polarization assay; inhibition, % (no concentration beside the values); 200,000 compounds, 0.056% hits; in the data active means inhibition above about 50%
RBBP9 inh: blocks human serine hydrolase RBBP9; recombinant RBBP9, FP-Rh probe fluorescence polarization; 220,000 compounds, 0.2% hits; O75884; inhibition, % at 7.94 µM;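 active means inhibition above the campaign mean of all tested compounds plus 3 SD, cut at about 14% in these data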
Target sequence (O75884 whole entry, looked up): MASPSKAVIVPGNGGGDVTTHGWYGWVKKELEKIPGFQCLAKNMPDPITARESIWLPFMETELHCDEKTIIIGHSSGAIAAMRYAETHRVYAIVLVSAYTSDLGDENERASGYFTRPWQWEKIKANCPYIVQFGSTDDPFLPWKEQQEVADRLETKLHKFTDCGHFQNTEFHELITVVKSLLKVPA
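Assay system: recombinant human RBBP9; Reagent: Serine-hydrolase probe FP-Rh, 375 nM pre-mixing; Doses: 7.94 µM single dose, 0.794% DMSO; Incubation: 30 min then 45 min, 25 °C; Detection: fluorescence polarization (mP), excitation 525 nm, emission 598 nm; Evaluation: percent inhibition from mP, scaled between DMSO and no-protein wells.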
Wee1 stabilizer: inhibitors of human Wee1 degradation; HeLa Luc-Wee1K328M stability, luciferase luminescence; 100% = proteasome inhibitor MG132 effect; reporter increase, % at 5 µM; P30291; 220,000 compounds, 1.2% hits;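 active means activation above the mean of all tested compounds plus 3 SD, set per screening run, cut at about 8.8% in these data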;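 further: cells exposed to compound for 20 h before luminescence read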
Wee1 degr conf: human Wee1 degradation inhibition, confirmation; shares compounds with Wee1 stabilizer; activation, % at 5 µM; 1,100 compounds, 4% hits; HeLa Luc-Wee1K328M degradation, luminescence; vehicle 0%, proteasome-blocked wells 100%; in the data active means activation above about 8.9%
A number is an active result.

Screening CCCCOc1ccc(/C=C/C(=O)NC2=Nc3ccccc3NC(C)=C2C(=O)OCC)cc1OC returned Redox H2O2 prof inactive, p97 ATPase inh inactive, Arbovirus inh inactive, PKD1 kinase inh inactive, RBBP9 inh inactive and Wee1 stabilizer inactive.
Screening O=C(CSC1=NCCN1)C1COc2ccccc2O1 (stereo unspecified) returned Redox H2O2 prof inactive, p97 ATPase inh inactive, Arbovirus inh inactive, PKD1 kinase inh inactive, RBBP9 inh inactive, Wee1 stabilizer 12.4 and Wee1 degr conf inactive.
`CCC(=O)Nc1ccc(-c2cc3ccccc3oc2=O)cc1` gave Redox H2O2 prof inactive, p97 ATPase inh inactive, Arbovirus inh inactive, PKD1 kinase inh inactive, RBBP9 inh inactive, Wee1 stabilizer 22.3 and Wee1 degr conf inactive.
For COc1ccc(/C=C/C(=O)NC(=S)NNC(=O)c2cnccn2)cc1 the results were p97 ATPase inh inactive, RBBP9 inh inactive and Wee1 stabilizer inactive.
Cc1ccc(C)c(C(=O)NC(C)CCc2ccccc2)c1 (stereo unspecified) was read as Redox H2O2 prof inactive, p97 ATPase inh inactive, Arbovirus inh inactive, PKD1 kinase inh inactive, RBBP9 inh inactive, Wee1 stabilizer 16.0 and Wee1 degr conf inactive.
`O=[N+]([O-])/C=C\c1ccc(N2CCCC2)c(F)c1` gave Redox H2O2 prof inactive, p97 ATPase inh inactive, Arbovirus inh inactive, PKD1 kinase inh inactive, RBBP9 inh inactive, Wee1 stabilizer 16 and Wee1 degr conf inactive.
C#CCOCCOCCOCCNc1nc(N2CCN(C(=O)[C@H](CCC(=O)O)n3cc(C(N)CC(C)C)nn3)CC2)nc(N2CCN(C(=O)[C@H](CCC(=O)O)n3cc(C(N)CC(C)C)nn3)CC2)n1 (stereo partly specified) was read as Redox H2O2 prof inactive, p97 ATPase inh inactive, Arbovirus inh inactive, PKD1 kinase inh inactive, RBBP9 inh inactive, Wee1 stabilizer 11.9 and Wee1 degr conf inactive.
Screening Cc1c(Br)c(=O)oc2c(Br)c(O)ccc12 returned Redox H2O2 prof inactive, p97 ATPase inh inactive, Arbovirus inh inactive, PKD1 kinase inh inactive, RBBP9 inh inactive and Wee1 stabilizer inactive.
For O=C(Cc1ccccc1)Nc1ccc2c(c1)CCC2 the results were Redox H2O2 prof inactive, p97 ATPase inh inactive, Arbovirus inh inactive, PKD1 kinase inh inactive, RBBP9 inh inactive and Wee1 stabilizer inactive.
Nc1nc2ccc(C(=O)Nc3ccccc3)cc2s1 was read as Redox H2O2 prof inactive, p97 ATPase inh inactive, Arbovirus inh inactive, PKD1 kinase inh inactive, RBBP9 inh inactive, Wee1 stabilizer 15.4 and Wee1 degr conf inactive.
For O=C(/C=C/c1cccnc1)/C=C/c1cccnc1 the results were p97 ATPase inh inactive, RBBP9 inh inactive, Wee1 stabilizer 18 and Wee1 degr conf 22.
`CCOC(=O)c1sc(-c2ccc(F)cc2)cc1N` gave Redox H2O2 prof inactive, p97 ATPase inh inactive, Arbovirus inh inactive, PKD1 kinase inh inactive, RBBP9 inh inactive and Wee1 stabilizer inactive.
Screening COc1ccc(C2CC(C(F)(F)F)n3ncc(C(=O)Nc4cccc(O)c4)c3N2)cc1OC (stereo unspecified) returned Redox H2O2 prof inactive, p97 ATPase inh inactive, Arbovirus inh inactive, PKD1 kinase inh inactive, RBBP9 inh inactive, Wee1 stabilizer 13.2 and Wee1 degr conf inactive.
For O=C(OCC(=O)N1CCc2ccccc2C1)c1cc(=O)[nH]c2ccccc12 the results were p97 ATPase inh inactive, RBBP9 inh inactive, Wee1 stabilizer 16.0 and Wee1 degr conf inactive.
For Cc1ccc(Nc2c(-c3ccco3)nc3nc(C)cc(C)n23)cc1 the results were Redox H2O2 prof inactive, p97 ATPase inh inactive, Arbovirus inh inactive, PKD1 kinase inh inactive, RBBP9 inh inactive, Wee1 stabilizer 31.4 and Wee1 degr conf inactive.
`CC1(C)Cc2c(sc3c2c(=O)n(-c2cccc(Cl)c2)c(=O)n3CC(N)=O)CO1` gave p97 ATPase inh inactive, RBBP9 inh inactive and Wee1 stabilizer inactive.
